High-throughput results deposited in PubChem by Sanford-Burnham Center for Chemical Genomics.
hIAP inh: human IAP inhibition | 0.12% of 330,000 active | purified IAP, CDP-Star luminescence, 30 min | P09923 | inhibition, % at 10 µM;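 active = inhibition reaching a set limit with compound at 10 µM in the primary screen, cut at about 35% in these data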;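 also: plate controls were DMSO wells with enzyme for no effect and no-enzyme buffer wells for full effect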
Target sequence (P09923 whole entry, looked up): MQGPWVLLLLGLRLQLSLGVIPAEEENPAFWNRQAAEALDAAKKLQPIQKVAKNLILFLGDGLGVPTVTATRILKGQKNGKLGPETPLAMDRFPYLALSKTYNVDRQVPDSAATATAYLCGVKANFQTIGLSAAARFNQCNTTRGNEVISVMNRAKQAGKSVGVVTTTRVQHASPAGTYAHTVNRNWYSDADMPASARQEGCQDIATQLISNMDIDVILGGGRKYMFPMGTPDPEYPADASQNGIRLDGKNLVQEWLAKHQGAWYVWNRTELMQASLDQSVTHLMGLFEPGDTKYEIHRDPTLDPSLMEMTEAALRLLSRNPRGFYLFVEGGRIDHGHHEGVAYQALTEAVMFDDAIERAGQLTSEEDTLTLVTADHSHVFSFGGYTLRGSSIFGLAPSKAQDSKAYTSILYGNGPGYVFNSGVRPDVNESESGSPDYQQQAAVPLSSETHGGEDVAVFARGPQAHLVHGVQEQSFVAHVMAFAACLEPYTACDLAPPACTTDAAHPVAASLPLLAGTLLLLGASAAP
hIAP activ: human IAP activation; P09923; purified human IAP, CDP-Star luminescence, 30 min; active compounds read high; 1 = vehicle-only enzyme, 0 = enzyme-free background; activation factor at 10 µM; 0.16% of 330,000 active; AID 2524;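 active = activation factor of the enzyme at least 2-fold when tested at 20 µM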
bIAP inhibitor: blocks bovine intestinal alkaline phosphatase activity. 190,000 tested, under 10 active. inhibition, % at 20 µM. purified bovine IAP, CDP-star luminescence, 30 min;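 active = over 50% inhibition of intestinal alkaline phosphatase at 20 µM in the single-dose screen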
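Incubation: 30 min reaction at room temperature / Material: purified bovine intestinal alkaline phosphatase (IAP) enzyme / Input: enzyme at 1/65,000,000 dilution / Dosing: 20 µM single dose / Signal: CDP-star luminescence signal / Reagent: CDP-star chemiluminescent phosphatase substrate, 30 µM final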
bIAP act: intestinal alkaline phosphatase (bovine) activation. activation factor at 20 µM. 0.17% of 200,000 active. purified bovine IAP, CDP-star luminescence, 30 min; active compounds read high; fold of DMSO-control signal, blank-subtracted. AID 1016;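 active = activation factor of 2 or more at 20 µM, a signal rise over negative controls twice the positive control's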
mIAP act: increases mouse intestinal alkaline phosphatase activity. activation factor at 10 µM. 0.24% of 330,000 active. muIAP, CDP-Star luminescence, 30 min; active compounds read high; 1 = vehicle-only enzyme signal, 0 = enzyme-free wells;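 active = activation factor of at least 2 at 20 µM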
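System: Mouse IAP enzyme | Also added: CDP-Star substrate | Dosing: Compounds dispensed in DMSO | Schedule: 30 min enzyme-substrate-compound incubation at room temperature | Technique: Chemiluminescence readout | Control set: DMSO-only wells and no-enzyme negative control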
mIAP inh: blocks mouse intestinal alkaline phosphatase; inhibition, % at 10 µM; 0.2% of 330,000 active; purified mouse IAP, CDP-Star luminescence, 30 min;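 active = inhibition of at least 40% at 10 µM in the primary screen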;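 also: plate controls were DMSO with enzyme for no effect and no enzyme wells for full effect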
hIAP act conf: human IAP activation confirmation; shares compounds with hIAP activ; purified IAP, CDP-Star luminescence, 30 min; active compounds read low; activation (%Activity, negative = activation), % at 8.3 µM; 10% of 880 active;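 active = at least twofold enzyme activation in any of six single-dose repeats, which the averaged readout prints as negative percent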
The depositor's hits bear a star; . = no result given. Shown are actives, neighbours in structure and some others; about 0.72% of the full set was active somewhere.

SMILES	hIAP inh	hIAP activ	bIAP inhibitor	bIAP act	mIAP act	mIAP inh	hIAP act conf
CCCCOCCCNC(=S)Nc1ccc(S(=O)(=O)N2CCOCC2)cc1	-12	1.1	.	.	1.3	-29	.
Cc1nn(C)c(C(=O)NNC(=S)NCc2ccccc2)c1Cl	-104	2*	.	.	0.85	15	-141*
CCCCCN1CC(O)=C(c2nc3ccccc3[nH]2)C1=N	-111	2.1*	-13	1.1	1.3	-30	-45
CCOc1cc(/C=N/NC(=O)C(=O)N/N=C/c2ccc(O)c(OCC)c2)ccc1O	38*	0.62	.	.	0.82	18	-48*
CC(=O)c1ccc(N(C(=O)c2ccco2)C(C(=O)NC2CCCC2)c2cccs2)cc1 (stereo not drawn)	3	0.97	.	.	0.94	6	.
Cc1ccc(S(=O)(=O)N2CCN(CC(=O)Nc3ccc4c(c3)CCC4)CC2)cc1C	-9	1.1	-2	1	1.2	-19	.
O=C(COc1ccccc1)NCC(=O)N/N=C/c1ccc(O)cc1O	-105	2.1*	.	.	1	0	-4
CCn1nnc(-c2ccc(N)cc2)n1	-102	2*	-7	1.1	1	-2	-22
COc1ccc(NC(=O)c2cc(-c3ccc(C)cc3O)n[nH]2)c(OC)c1	-106	2.1*	.	.	0.98	2	-37
CCNC(=O)N(CC)C[C@H]1N[C@@](Cc2ccccc2)(C(=O)OC)[C@H]2C(=O)N(C)C(=O)[C@@H]12	-1	1	.	.	0.97	3	.
COc1ccc(NCc2ccc(OC)c(OC)c2)cc1	38*	0.62	0	1	0.93	7	-30
CC(C)CCNC(=O)C1CCN(C(=O)N(C)C)CC1	47*	0.53	11	0.9	1	-5	88
COc1ccc(S(=O)(=O)N(CC(=O)N2CCOCC2)Cc2ccccc2)cc1	-216	3.2*	16	0.8	0.94	6	-3
COc1ccc([C@H]2CC(=O)c3c(O)cc(O)cc3O2)cc1O	-8	1.1	.	.	0.92	8	.
COc1ccc(CNC(=O)COC(=O)CCN2C(=O)C3CC=CCC3C2=O)cc1OC (stereo not drawn)	-8	1.1	.	.	0.85	15	.
O=C(NN=Cc1ccc(O)cc1)c1ccccc1NS(=O)(=O)c1cccs1	-8	1.1	.	.	1	-3	.
C[C@@H](NC(=O)c1[nH]cnc1C(=O)Nc1ccon1)c1ccccc1	-107	2.1*	.	.	0.86	14	-80*
O=C(Nc1ncn[nH]1)c1ccc(Cl)c(S(=O)(=O)N2CCCCCC2)c1	-137	2.4*	-36	1.4	0.93	7	-14
Cc1cc(C(=O)NNC(=O)COc2c(C)cc(Br)cc2C)n[nH]1	-120	2.2*	.	.	0.78	22	0
O=C(Nc1cccc(F)c1)c1cc(S(=O)(=O)N2CCOCC2)cs1	7	0.93	3	1	0.85	15	.
COc1ccccc1/C=C/C=N/n1c(-c2ccc(Cl)cc2)n[nH]c1=S	0	1	.	.	0.92	8	.
Cn1cc(/C=C(\NC(=O)c2ccccc2Cl)C(=O)NCCN2CCOCC2)c2ccccc21	38*	0.62	.	.	0.93	7	14
O=C(NCc1ccccc1)NC12CC3CC(CC(C3)C1)C2	5	0.95	.	.	1.1	-10	.
Cc1nc2c3ccccc3nc(NNC(=O)CCC(=O)N3CCC(C)CC3)n2n1	-133	2.3*	.	.	0.98	2	1
COc1ccc(CC(=O)NNC2=Nc3cccc4cccc2c34)cc1	-119	2.2*	.	.	1.1	-6	12
SMILES	hIAP inh	hIAP activ	bIAP inhibitor	bIAP act	mIAP act	mIAP inh	hIAP act conf
Cc1cc(NS(=O)(=O)c2ccc(NC(=O)C(C)Oc3ccc4c(C)cc(=O)oc4c3)cc2)no1 (stereo not drawn)	-162	2.6*	3	1	0.94	6	-23
COc1ccc(S(=O)(=O)N2CCCOC2CNC(=O)C(=O)NCCCN2CCOCC2)cc1C (stereo not drawn)	-21	1.2	.	.	1	-4	.
COc1ccc(Oc2ccc(/C=C/C(=O)c3ccc(O)cc3)cc2[N+](=O)[O-])cc1	2	0.98	1	1	1	0	.
COc1ccc(NC(=O)/C(C#N)=C\c2cc(C)n(-c3ccc4c(c3)OCO4)c2C)cc1	-108	2.1*	9	0.9	0.86	14	-56
COc1c(C)cccc1C(=O)NC(=S)Nc1ccccc1N1CCCC1	35*	0.65	.	.	0.89	11	-34
CCOc1ccc(CC(=O)NNC(=S)NC2CCCCC2)cc1OCC	-110	2.1*	6	0.9	1	-2	-80*
COc1cc(NC(=O)COc2ccc(-n3ccnc3)cc2)cc(OC)c1	-28	1.3	-25	1.2	1.1	-10	.
COC(=O)c1cc(OC)c(OC)cc1NC(=O)CSc1nnc(-c2cccnc2)n1C	-115	2.1*	1	1	1.1	-9	-12
c1ccc(COc2ccc(CNn3cnnc3)cc2)cc1	54*	0.46	4	1	0.98	2	-5
CC1CCCC(C)N1c1nnc(NC(=O)c2cc(-c3ccc(Br)cc3)on2)s1 (stereo not drawn)	-22	1.2	-13	1.1	1	-2	.
COc1cc(OC)cc(-c2nnc(Nc3nc4c(F)cccc4s3)o2)c1	-103	2*	6	0.9	0.81	19	-1
Cn1nccc1C(=O)N1CCN(c2ccccc2F)CC1	46*	0.54	.	.	1	-2	6
COc1ccc(/C=N/NC(=O)C(=O)Nc2ccccn2)cc1OC	-20	1.2	-29	1.3	0.98	2	.
COc1ccc2[nH]c3c(c2c1)CCN1C(=O)C(CC(=O)NCCC2=CCCCC2)C[C@H](C(=O)N2CCCCC2)[C@@]31C (stereo partly drawn)	.	.	.	.	1.5	-60	.
O=C(COc1ccc(Br)cc1)NCCCn1ccnc1	-155	2.6*	.	.	0.99	1	51
COc1cc([N+](=O)[O-])ccc1NC(=O)NCC1CCN(Cc2ccc(Cl)cc2)CC1	8	0.92	.	.	1	-2	.
O=C(NNc1nc(=O)c2cccnc2s1)c1ccccc1O	-186	2.9*	8	0.9	0.81	19	14
COc1ccc(N(C(=O)c2ccn[nH]2)C(C(=O)NC2CCCC2)c2ccc(F)cc2)cc1 (stereo not drawn)	-148	2.5*	.	.	1.5	-51	3
CC(=O)Nc1ccc(S(=O)(=O)N(C)CCOCc2ccccc2)cc1	38*	0.62	-3	1	0.99	0	-45
CC(=O)c1ccc(OCc2ccc(C(=O)c3ccccc3)cc2)cc1	-3	1	-10	1.1	1	0	.
COc1cc(NC(=O)C2CCC(CNc3c(N4CCC(C)CC4)c(=O)c3=O)CC2)cc(OC)c1 (stereo not drawn)	8	0.92	-28	1.3	1.2	-23	.
